Measurements as given in PMC4987221 (Bioorganic & medicinal chemistry letters, 2016).
Values belong to the molecule of their own block, whether it stands above or below them.

Columns and labels:
[1] = target: T1, human M1 (Homo sapiens, UniProt P11229); experiment: Built-in HTS counterscreen, human M1; format: cell-based
T1 sequence (P11229 1-460): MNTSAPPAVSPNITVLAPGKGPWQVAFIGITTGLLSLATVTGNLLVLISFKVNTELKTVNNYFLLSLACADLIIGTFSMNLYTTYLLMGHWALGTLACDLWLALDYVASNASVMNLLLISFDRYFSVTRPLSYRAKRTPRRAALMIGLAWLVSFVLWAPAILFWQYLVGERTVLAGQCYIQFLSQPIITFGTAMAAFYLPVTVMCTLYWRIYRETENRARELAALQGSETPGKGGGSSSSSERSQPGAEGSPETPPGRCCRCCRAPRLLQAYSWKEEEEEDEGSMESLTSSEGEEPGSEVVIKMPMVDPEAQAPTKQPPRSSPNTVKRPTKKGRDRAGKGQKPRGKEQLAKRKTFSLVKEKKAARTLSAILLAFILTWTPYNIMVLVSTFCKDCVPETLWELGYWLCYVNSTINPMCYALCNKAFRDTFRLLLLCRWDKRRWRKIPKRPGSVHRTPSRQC

[2] = Hepatic microsomal intrinsic clearance, human; format: in vitro ADME
How it was run: (§1)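 Intrinsic clearance was measured in hepatic microsomes (human for line 4, rat for line 5), and predicted hepatic clearance was calculated from the microsomal CLint. Data come from a single experiment run in triplicate.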

[3] = target: T2, hM4 (Homo sapiens, UniProt P08173); format: cell-based
T2 sequence (P08173 1-479): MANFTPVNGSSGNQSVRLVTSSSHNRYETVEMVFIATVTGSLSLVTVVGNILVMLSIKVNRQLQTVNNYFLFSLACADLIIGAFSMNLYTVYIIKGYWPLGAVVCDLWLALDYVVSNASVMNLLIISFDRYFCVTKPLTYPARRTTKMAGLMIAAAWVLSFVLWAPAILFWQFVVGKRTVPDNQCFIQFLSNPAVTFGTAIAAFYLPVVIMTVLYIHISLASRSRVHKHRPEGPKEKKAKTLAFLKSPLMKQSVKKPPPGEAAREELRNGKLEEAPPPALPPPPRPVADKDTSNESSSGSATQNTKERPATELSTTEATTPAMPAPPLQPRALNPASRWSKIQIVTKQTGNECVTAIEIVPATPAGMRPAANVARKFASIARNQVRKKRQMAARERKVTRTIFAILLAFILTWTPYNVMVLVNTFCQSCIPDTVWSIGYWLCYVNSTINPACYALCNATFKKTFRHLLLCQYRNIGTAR
How it was run: (§2)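 Functional calcium mobilization in CHO cells expressing M4 with the Gqi5 chimeric G protein (human M4 for line 2, rat M4 for line 3). The test compound was added with a fixed EC20 acetylcholine concentration, and efficacy was expressed as % of the maximal acetylcholine response. For the screening hit, DMSO stock from the screening source plates was used. Values are means of three independent experiments, each run in triplicate.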

[4] = target: T3, rM4 (Rattus norvegicus, UniProt P08485); format: cell-based; conditions: unit not given
T3 sequence (P08485 1-478): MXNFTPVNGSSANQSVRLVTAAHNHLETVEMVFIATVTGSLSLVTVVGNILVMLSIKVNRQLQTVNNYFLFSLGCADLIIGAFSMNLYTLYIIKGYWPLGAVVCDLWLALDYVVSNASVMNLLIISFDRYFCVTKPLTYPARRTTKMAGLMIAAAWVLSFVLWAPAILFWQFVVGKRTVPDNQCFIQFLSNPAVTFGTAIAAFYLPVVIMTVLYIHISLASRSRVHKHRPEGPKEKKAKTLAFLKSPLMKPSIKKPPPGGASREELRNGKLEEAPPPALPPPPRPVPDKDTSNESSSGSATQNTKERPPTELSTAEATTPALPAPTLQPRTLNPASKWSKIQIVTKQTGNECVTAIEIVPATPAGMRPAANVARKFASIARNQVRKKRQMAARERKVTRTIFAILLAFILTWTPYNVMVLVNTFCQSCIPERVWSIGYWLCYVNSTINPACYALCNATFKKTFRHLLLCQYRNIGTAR
How it was run: as §2

[5] = target: T4, human M5 (Homo sapiens, UniProt P08912); experiment: Built-in HTS counterscreen, human M5; format: cell-based
T4 sequence (P08912 1-532): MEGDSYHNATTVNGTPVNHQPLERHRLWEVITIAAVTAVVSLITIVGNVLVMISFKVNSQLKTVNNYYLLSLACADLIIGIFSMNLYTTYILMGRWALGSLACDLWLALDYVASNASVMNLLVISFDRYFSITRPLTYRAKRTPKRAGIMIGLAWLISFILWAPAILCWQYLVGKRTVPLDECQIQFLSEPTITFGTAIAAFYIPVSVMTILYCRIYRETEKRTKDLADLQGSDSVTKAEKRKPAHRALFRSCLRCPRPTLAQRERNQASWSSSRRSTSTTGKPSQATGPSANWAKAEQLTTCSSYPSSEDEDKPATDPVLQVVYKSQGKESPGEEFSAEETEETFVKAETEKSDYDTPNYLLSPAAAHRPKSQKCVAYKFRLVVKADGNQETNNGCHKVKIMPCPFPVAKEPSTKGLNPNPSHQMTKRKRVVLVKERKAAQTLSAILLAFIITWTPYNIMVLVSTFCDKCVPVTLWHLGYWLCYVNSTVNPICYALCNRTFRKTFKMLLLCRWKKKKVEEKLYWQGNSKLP

[6] = Hepatic microsomal intrinsic clearance, rat; format: in vitro ADME; conditions: for predicted hepatic clearance rCLhep: rat, from microsomal CLint
How it was run: as §1

[7] = Metabolite identification in human cryopreserved hepatocytes; format: in vitro ADME; conditions: secondary alcohol 18 as the single major metabolite
[8] = human hepatic microsomes, in words
[9] = rat hepatic microsomes, in words

activity on human M1 [1]: inactive
in vitro intrinsic clearance (CLint) [2, 8]: very high
predicted hepatic clearance (CLhep) [2, 8]: near hepatic blood flow rates
human M4 % ACh Max ([3]; HTS hit, using DMSO stock from the source plates): 76%
hM4 ACh Max ([3]; unit not given): 76.8±4.1
rM4 ACh Max [4]: 80.5±6.3
activity on human M5 [5]: inactive
in vitro intrinsic clearance (CLint) [6, 9]: very high
predicted hepatic clearance (CLhep) [6, 9]: near hepatic blood flow rates
Compound: Cc1nc2sc(C(=O)c3ccccc3)c(N)c2c(C)c1C [Cpd 7]

Compound: Cc1cc(C)c2c(N)c(C(=O)c3ccncc3)sc2n1 [Cpd 12f]
metabolism route (Met ID) [7]: rapid, and near quantitative, reductive metabolism

predicted hepatic clearance hCLhep ([2]; human, from microsomal CLint): 18 mL/min/kg
predicted hepatic clearance rCLhep [6]: 62 mL/min/kg
Compound: Cc1cc(C)c2c(N)c(C(=O)CCc3ccncc3)sc2n1 [Cpd 19]

predicted hepatic clearance rCLhep [6]: 62 mL/min/kg
Compound: COc1ccc(CCC(=O)c2sc3nnc(C)c(C)c3c2N)cc1F [Cpd 20]
